Measurements taken from PubChem BioAssay.
Results filed as inconclusive are left out.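 How the source made its calls, unless noted: active means RAM network inhibition above 8.4% in each of two replicates, 3 SD over the compound average; inconclusive means above 8.4% inhibition in only one replicate; inactive means 8.4% inhibition or less in each replicate.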

Columns and labels:
[1] = S. cerevisiae growth inhibition in permissive medium (OD615), pilot counter-assay for S. cerevisiae lifespan shortening project, permissive growth control (AID 705;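 active means growth inhibition above 25% in both replicates, a cutoff set 3 SD above the mean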); settings: OD615, 24 h, at 10 µM, hits give high values
How it was run: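 System: Engineered DeaD yeast | Buffer or medium: SC raffinose/galactose permissive medium | Incubation: Cells pre-grown 4 h, then 24 h compound exposure, 30 °C humidified | Measured by: Absorbance (optical density) at 615 nm | Read-out: Reduction in yeast growth (OD615)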

[2] = S. cerevisiae growth inhibition in restrictive medium, OD615, pilot screen, restrictive growth control, yeast lifespan reduction project (AID 706;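 active means growth inhibition above a set limit, 3 SD over mean compound inhibition, in both replicates, cut at about 43% in these data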;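 further: modified DeaD lifespan yeast strain shifted to restrictive glucose medium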); settings: OD615, 48 h, at 10 µM, hits give high values
How it was run: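 Material: modified S. cerevisiae; Medium: glucose-based CSMM-D restrictive medium; Compound dosing: one concentration, 10 µM final, 0.25% DMSO; Incubation: 48 h compound exposure at 30 °C; Measured by: OD615.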

[3] = doxorubicin toxicity protection in MRP-1 cells – H69AR cells, CellTiter-Glo, duplicate, MRP-1 activator project, pilot screen (AID 807;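 active means viability increase at or above a cutoff of the median across tested compounds plus 3 SD, cut at about 8.5% in these data, passing the limit was not always enough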;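 further: compound pretreatment 18-22 h then 72 h combined with doxorubicin; 0% = doxorubicin alone and 100% = vehicle without doxorubicin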); settings: H69AR viability with doxorubicin, CellTiter-Glo luminescence; at 10 µM; hits give high values
[4] = viability of HCT116 without oncogenic beta-catenin – human colon tumor cells, pilot screen (AID 823;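 active means cell viability at or below a set limit in both duplicate runs, the limit being the all-compound median minus 4 SD, cut at about 23% in these data, passing the limit was not always enough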;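 further: 0% = wells killed by 20 µM Hyamine and 100% = untreated DMSO cell wells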); settings: HCT116 beta-catenin knockout viability, CellTiter-Glo, 60 h; at 10 µM; hits give low values
[5] = viability of PTEN-null HCT116 cells – cell-based, HCT116 clonal line, CellTiter-Glo, pilot screen (AID 824;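 active means viability at or below 27.92% in each of two runs, the all-compound median minus 4 SD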;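 further: 0% = 20 µM Hyamine control and 100% = vehicle cell control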); settings: HCT116 PTEN-deleted viability, 60 h, at 10 µM, hits give low values
[6] = RAM pathway blockade in budding yeast – dse1pr::URA3 reporter, 5-FOA selection, pilot screen (AID 869;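 active means inhibition over a set limit, the all-compound mean plus 3 SD, in both replicate runs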;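 further: 0% = DMSO wells with no growth and 100% = 10 µM 1-NA-PP1 with full growth; RAM network block rescues cells from 5-FOA so hits raise OD615 growth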); settings: S. cerevisiae dse1pr::URA3 5-FOA growth, OD615, 2 d; at 10 µM; hits give high values; strain carries analog-sensitive mutant Cbk1 kinase
[7] = RAM signaling pathway blockade in yeast – S. cerevisiae, Pdr1DBD-CYC8 efflux-inhibited sensitized strain, primary screen (AID 1298);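 further: 0% = DMSO untreated cells without growth and 100% = 10 µM 1-NA-PP1 full growth; higher means more yeast growth rescued from 5-FOA killing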; settings: S. cerevisiae cbk1-as DSE1-URA3 strain, 5-FOA growth OD615, 2 d; at 50 µM; hits give high values

CCS(=O)(=O)NCC(c1cccnc1)N1CCN(c2ccccc2OC)CC1 (configuration not stated)
inactive: growth inhibition [1] -2.57% | growth inhibition [2] -3.32% | viability increase [3] -0.33% | viability [4] 98.3% | viability [5] 105% | inhibition [6] 1.11% | RAM network inhibition [7] 3.37%

COc1ccc(-c2nnc3ccc(SCC(=O)N4CCCC4)nn23)cc1
inactive: growth inhibition [1] 3.94% | growth inhibition [2] 1.08% | viability increase [3] -4.23% | viability [4] 101% | viability [5] 99.5% | inhibition [6] 1.44% | RAM network inhibition [7] 0.16%

c1ccc(C2NCCn3cccc32)cc1 (configuration not stated)
inactive: growth inhibition [1] -8.84% | growth inhibition [2] -13.7% | viability increase [3] -2.82% | viability [4] 99% | viability [5] 98% | inhibition [6] 0.21% | RAM network inhibition [7] 2.74%

CSc1cc(/C=N/O)c(SC)s1
inactive: growth inhibition [1] -6.62% | growth inhibition [2] 1.13% | viability increase [3] -3.3% | viability [4] 97.3% | viability [5] 95.9% | inhibition [6] 0.395% | RAM network inhibition [7] -1.95%

COc1ccc(-c2cn3c(C)c(C(=O)N4CCN(c5ccccc5)CC4)sc3n2)cc1
inactive: growth inhibition [1] -0.58% | growth inhibition [2] -13.6% | viability increase [3] -1.3% | viability [4] 101% | viability [5] 95.6% | inhibition [6] 1.88% | RAM network inhibition [7] 0.88%

COc1ccc(N(CC(=O)NCc2cccnc2)S(=O)(=O)c2c(C)nn(C)c2C)cc1
inactive: growth inhibition [1] -19.9% | growth inhibition [2] -19.4% | viability increase [3] -1.49% | viability [4] 98.5% | viability [5] 95.2% | inhibition [6] 1.57% | RAM network inhibition [7] 7.6%

COc1ccc2c(Cl)c(-c3nnc(SCC(N)=O)n3C)sc2c1
inactive: growth inhibition [1] -2.31% | growth inhibition [2] 11.7% | viability increase [3] -2.99% | viability [4] 106% | viability [5] 94% | inhibition [6] 1.43% | RAM network inhibition [7] 0.69%

COc1ccc(Nc2cc(C)nc3nc(C)nn23)c(OC)c1
inactive: growth inhibition [1] -2.91% | growth inhibition [2] 4.67% | viability increase [3] -1.65% | viability [4] 109% | viability [5] 106% | inhibition [6] 0.83% | RAM network inhibition [7] 0.32%

CC(NC(=O)c1cccnc1)C(c1cccs1)N1CCN(C)CC1 (configuration not stated)
inactive: growth inhibition [1] -4.91% | growth inhibition [2] 5.15% | viability increase [3] 0.3% | viability [4] 98.2% | viability [5] 95% | inhibition [6] 0.955% | RAM network inhibition [7] 4.79%

CCc1ccc(C2CC(c3ccc(C)cc3)Nc3nc(N)nn32)cc1 (configuration not stated)
inactive: growth inhibition [1] -5.94% | growth inhibition [2] -9.54% | viability increase [3] 2.61% | viability [4] 106% | viability [5] 93.6% | inhibition [6] 2.66% | RAM network inhibition [7] 8.09%

CCOC(=O)c1ccc(NC(=O)CSc2nc(C)cc(=O)[nH]2)cc1
inactive: growth inhibition [1] -7.82% | growth inhibition [2] 8.13% | viability increase [3] -1.06% | viability [4] 98.5% | viability [5] 100% | inhibition [6] -0.79% | RAM network inhibition [7] 0.78%

O=C(COc1cc(=O)n2c(n1)SCCC2)c1ccccc1
inactive: growth inhibition [1] -6.77% | growth inhibition [2] -2.62% | viability increase [3] -1.08% | viability [4] 102% | viability [5] 92.7% | inhibition [6] 1.56% | RAM network inhibition [7] 1.89%

O=C(c1ccccc1F)N1CCN=C1SCc1cccnc1
inactive: growth inhibition [1] -22.1% | growth inhibition [2] 1.65% | viability increase [3] -1.2% | viability [4] 96.8% | viability [5] 99.8% | inhibition [6] 0.695% | RAM network inhibition [7] 4.47%

CCN1CCN(Cc2nc3c(c(=O)n(C)c(=O)n3C)n2Cc2ccccc2Cl)CC1
inactive: growth inhibition [1] -8.38% | growth inhibition [2] -13.4% | viability increase [3] -3.38% | viability [4] 91.7% | viability [5] 91.6% | inhibition [6] 1.17% | RAM network inhibition [7] 0.71%

C=CCSc1nnc2c(n1)[nH]c1c(C)cccc12
inactive: growth inhibition [1] -27.3% | growth inhibition [2] 3.13% | viability increase [3] -5.97% | viability [4] 64.6% | viability [5] 65.6% | inhibition [6] 1.71% | RAM network inhibition [7] 5.38%

COc1ccc(C2C(C(=O)N3CCCC3)c3cc(OC)c(OC)cc3C(=O)N2C)cc1OC (configuration not stated)
inactive: growth inhibition [1] -6.69% | growth inhibition [2] -25.4% | viability increase [3] -1.65% | viability [4] 105% | viability [5] 100% | inhibition [6] 1.54% | RAM network inhibition [7] 2.23%

Cc1[nH]n(-c2ccccc2)c(=O)c1S(=O)(=O)c1ccccc1
inactive: growth inhibition [1] -0.29% | growth inhibition [2] -3.15% | viability increase [3] 0.62% | viability [4] 102% | viability [5] 98.7% | inhibition [6] 0.08% | RAM network inhibition [7] 2.99%

O=C(C1CCN(c2ncnc3c2sc2cccc(F)c23)CC1)N1CCOCC1
inactive: growth inhibition [1] 0.06% | growth inhibition [2] 2.17% | viability increase [3] -6.73% | viability [4] 77.2% | viability [5] 76.8% | inhibition [6] 3.08% | RAM network inhibition [7] 1.81%

O=C(CN1CC(c2ccccc2)CC1=O)Nc1ccc2c(c1)OCO2 (configuration not stated)
inactive: growth inhibition [1] -7.38% | growth inhibition [2] 0.29% | viability increase [3] -1.16% | viability [4] 98% | viability [5] 101% | inhibition [6] 0.205% | RAM network inhibition [7] 1.31%

Cc1cc(NC(=O)CSc2nnc(Cc3cccn3C)n2CCc2ccccc2)no1
inactive: growth inhibition [1] 6.44% | growth inhibition [2] 14.2% | viability increase [3] -2.85% | viability [4] 93.2% | viability [5] 89.4% | inhibition [6] 0.955% | RAM network inhibition [7] 7.83%

CC(C)c1cc(C(=O)Nc2ccc3c(c2)OCO3)no1
inactive: growth inhibition [1] -13.7% | growth inhibition [2] 4.26% | viability increase [3] -4.63% | viability [4] 94.2% | viability [5] 92.8% | inhibition [6] 1.88% | RAM network inhibition [7] 3.88%

CCOc1ccc(C2N(c3ccc(Cl)cc3)C(=O)C3CCCN32)cc1OC (configuration not stated)
inactive: growth inhibition [1] -2.75% | growth inhibition [2] -6.81% | viability increase [3] -1.98% | viability [4] 98.7% | viability [5] 95.8% | inhibition [6] -0.115% | RAM network inhibition [7] 5.42%

Cc1nc2scc(-c3cccs3)c2c(=O)o1
inactive: growth inhibition [1] -24% | growth inhibition [2] 14.4% | viability increase [3] -1.96% | viability [4] 95.8% | viability [5] 98.7% | inhibition [6] 1.73% | RAM network inhibition [7] 3.15%

CN1CCN(S(=O)(=O)c2ccc3c4c(cccc24)C(=O)N3)CC1
inactive: growth inhibition [1] -11.8% | growth inhibition [2] -4.42% | viability increase [3] -2% | viability [4] 110% | viability [5] 96.4% | inhibition [6] 1.18% | RAM network inhibition [7] 1.28%

Cc1ccc(C)c(N2CCN(C(=O)CCS(=O)(=O)c3cccc4nonc34)CC2)c1
inactive: growth inhibition [1] -16.3% | growth inhibition [2] -12.5% | viability increase [3] -5.38% | viability [4] 88.8% | viability [5] 91.8% | inhibition [6] 1.31% | RAM network inhibition [7] 6.07%

NS(=O)(=O)c1ccc(S(=O)(=O)NCCc2ccccc2)cc1
inactive: growth inhibition [1] -4.76% | growth inhibition [2] 8.78% | viability increase [3] 0.73% | viability [4] 93.3% | viability [5] 94.9% | inhibition [6] 1% | RAM network inhibition [7] 3.88%

CCc1nn(CC(=O)NCCCN2CCCC2=O)c(=O)c2cc3sccc3n12
inactive: growth inhibition [1] -8.81% | growth inhibition [2] -16.4% | viability increase [3] -2.31% | viability [4] 112% | viability [5] 108% | inhibition [6] 1.91% | RAM network inhibition [7] 0.36%

COC(=O)COC(=O)CC(CC(N)=O)c1ccccc1 (configuration not stated)
inactive: growth inhibition [1] -8.58% | growth inhibition [2] -0.775% | viability increase [3] -0.29% | viability [4] 95% | viability [5] 102% | inhibition [6] 2.13% | RAM network inhibition [7] 3.07%

O=C1c2ccccc2C(Nc2ccc3c(c2)OCCO3)N1c1ccc(Cl)cn1 (configuration not stated)
inactive: growth inhibition [1] -12.2% | growth inhibition [2] 3.92% | viability increase [3] 1.76% | viability [4] 81.7% | viability [5] 75.2% | inhibition [6] 1.83% | RAM network inhibition [7] 9.61%

CCOC(=O)N1CCC(Nc2c(N3CCN(c4cc(Cl)ccc4C)CC3)c(=O)c2=O)CC1
inactive: growth inhibition [1] 3.09% | growth inhibition [2] 4.44% | viability increase [3] -2.34% | viability [4] 71.9% | viability [5] 72.3% | inhibition [6] 2.42% | RAM network inhibition [7] 2.95%

CCCCn1c(CCNC(=O)CC)nc2ccccc21
inactive: growth inhibition [1] -8.93% | growth inhibition [2] -5.17% | viability increase [3] -1.11% | viability [4] 98.8% | viability [5] 101% | inhibition [6] 1.86% | RAM network inhibition [7] 5.26%

CC(=O)NCCc1cc2ccc(C)c(C)c2[nH]c1=O
inactive: growth inhibition [1] -14.9% | growth inhibition [2] -18.7% | viability increase [3] -1.53% | viability [4] 103% | viability [5] 97% | inhibition [6] 1.05% | RAM network inhibition [7] 0.37%

COc1cccc(OCC(=O)N(Cc2nc(-c3ccc(Cl)cc3)no2)C(C)C)c1
inactive: growth inhibition [1] -4.67% | growth inhibition [2] -2.81% | viability increase [3] 2.88% | viability [4] 91% | viability [5] 89.7% | inhibition [6] 3.32% | RAM network inhibition [7] 3.59%

CC1(C)CC2CC(C)(CN2C(=O)C23CCC(C)(C(=O)O2)C3(C)C)C1 (configuration not stated)
inactive: growth inhibition [1] -6.75% | growth inhibition [2] -1.53% | viability increase [3] -1.13% | viability [4] 92.5% | viability [5] 91.1% | inhibition [6] 2.16% | RAM network inhibition [7] 4%

CCOc1ccc(Nc2ncnc(N)n2)cc1
inactive: growth inhibition [1] -16% | growth inhibition [2] -1.21% | viability increase [3] 0.15% | viability [4] 97.4% | viability [5] 102% | inhibition [6] 0.055% | RAM network inhibition [7] 1.11%

O=C(NC(O)C(=O)c1ccccc1)c1cccs1 (configuration not stated)
inactive: growth inhibition [1] 5.04% | growth inhibition [2] -5.63% | viability increase [3] -3.2% | viability [4] 95.4% | viability [5] 101% | inhibition [6] 1.66% | RAM network inhibition [7] 2.71%
